DAGLB inhibitor: diacylglycerol lipase beta (human) inhibition | Q8NCG7 | HEK293T DAGLB membrane lysate, EnzChek fluorogenic substrate | inhibition, % at 5.17 µM | 340,000 compounds, 0.059% hits | AID 504411; in the data active = inhibition above about 34%
Target sequence (Q8NCG7 whole entry, looked up): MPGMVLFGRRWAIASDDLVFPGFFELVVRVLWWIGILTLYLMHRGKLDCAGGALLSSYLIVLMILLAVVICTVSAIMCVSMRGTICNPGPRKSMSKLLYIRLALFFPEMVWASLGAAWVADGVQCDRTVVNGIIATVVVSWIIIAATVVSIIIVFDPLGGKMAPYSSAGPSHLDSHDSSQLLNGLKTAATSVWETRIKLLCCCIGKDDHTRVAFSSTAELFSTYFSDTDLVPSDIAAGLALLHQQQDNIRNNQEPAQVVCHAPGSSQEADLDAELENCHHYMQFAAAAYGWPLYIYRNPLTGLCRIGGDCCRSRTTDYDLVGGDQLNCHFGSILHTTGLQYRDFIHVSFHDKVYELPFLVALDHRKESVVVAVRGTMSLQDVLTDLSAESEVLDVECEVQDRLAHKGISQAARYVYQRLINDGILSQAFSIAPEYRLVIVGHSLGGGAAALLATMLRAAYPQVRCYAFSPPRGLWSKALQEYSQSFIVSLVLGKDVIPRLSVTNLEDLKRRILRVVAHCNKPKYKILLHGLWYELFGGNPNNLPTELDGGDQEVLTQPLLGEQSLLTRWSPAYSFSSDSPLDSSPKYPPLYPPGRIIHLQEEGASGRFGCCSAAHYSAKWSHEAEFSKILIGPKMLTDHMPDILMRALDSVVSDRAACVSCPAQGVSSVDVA
GPR7 antagonist: antagonists of human GPR7 (neuropeptides B/W receptor 1) | P48145 | GPR7-expressing cells, fluorescence antagonist assay | inhibition, % at 4.4 µM | 290,000 compounds, 1.1% hits; in the data active = inhibition above about 16%, passing the limit was not always enough;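 also: cells stimulated with the agonist NPW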
MPTP block: permeability transition pore inhibition; isolated mouse mitochondria, Ca2+ swelling absorbance, 30 min; inhibition, % at 10 µM; 360,000 compounds, 1.4% hits; AID 602449;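 active = inhibition of 50% or more, scaled per plate between neutral and stimulator controls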
TAAR1 antagonist: antagonists of human TAAR1; Q96RJ0; CHO RD-HGA16 TAAR1, Fluo-8 calcium fluorescence, antagonist; inhibition, % at 3 µM; 360,000 compounds, 1.5% hits; AID 624466;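 active = inhibition above a per-plate cutoff, the mean inhibition of test compounds on that plate plus 3 SD, cut at about 49% in these data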
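Material: CHO RD-HGA16 cells bearing hTAAR1; compound dosing: one-point dosing, 3 µM nominal final; schedule: dye loading 75 min at 37 °C, then 30 min room temperature; measured by: calcium fluorescence with Fluo-8; control set: vehicle and agonist controls; replication: n of 1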
TAAR1 ag: agonists of human TAAR1. activation, % at 3 µM. CHO RD-HGA16 TAAR1, Fluo-8 calcium fluorescence; vehicle wells 0%, saturating PEA agonist 100%. Q96RJ0. 360,000 compounds, 0.99% hits;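 active = activation above the mean activation of all test compounds in the run plus 3 SD, cut at about 38% in these data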
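Assay system – CHO-derived RD-HGA16 cells with stable Gα16 and human TAAR1 · Compound dosing – one-point dosing at 3 µM (nominal) · Incubation – 17-24 h seeding, 75 min 37 °C dye, 30 min RT · Measured by – kinetic Fluo-8 calcium fluorescence · Control set – DMSO vehicle as 0%, PEA at EC100 as 100% · Repeats – single well for each compound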
GPR7 antag cf: human GPR7 antagonism, confirmation assay; GPR7-expressing cells, calcium fluorescence antagonist mode; shares compounds with GPR7 antagonist; 2,400 compounds, 52% hits; inhibition, % at 4.4 µM; in the data active = inhibition above about 24%;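 also: stimulated with the GPR7 agonist NPW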
MCHR1 antagonist: antagonizes human MCHR1, a GPR7 antagonist counter-screen; shares compounds with GPR7 antagonist; MCHR1-expressing cells, fluorescence antagonist assay; inhibition, % at 4.4 µM; 2,400 compounds, 62% hits; in the data active = inhibition above about 22%
Large screens that a line does not name were inactive (follow-up assays come after a bar, where shown). A selection: hits, their analogues and other compounds. The true share with any hit is near 4%.

COc1ccc(NC(=O)CCS(=O)(=O)c2ccccc2Cl)cc1S(=O)(=O)Nc1ccc(Cl)cc1	GPR7 antagonist 25 | GPR7 antag cf inactive | MCHR1 antagonist 25
COc1ccc(S(=O)(=O)N2CCCc3nc(-c4ccc(F)cc4)ccc32)cc1	none (no result: DAGLB inhibitor, GPR7 antagonist, MPTP block)
COc1cc(/C=N/NC(=O)C23CC4CC(CC(C4)C2)C3)cc(Br)c1O	none
CCCCNCC(O)(c1ccc(Cl)cc1)c1ccc(Cl)cc1	GPR7 antagonist 27 | GPR7 antag cf 55 | MCHR1 antagonist 64
CCC(CC)CN1CCC(CN2C(=S)NC[C@@H]2Cc2ccccc2)CC1	none (no result: DAGLB inhibitor, GPR7 antagonist, MPTP block)
O=C(CCC1CC(=O)Nc2ccccc21)NCc1ccc(F)cc1 (centres undefined)	GPR7 antagonist 33 | GPR7 antag cf inactive | MCHR1 antagonist 23
Cc1ccc(C2CC(c3ccccc3C)n3nc(N)nc3N2)cc1 (centres undefined)	GPR7 antagonist 26.4 | GPR7 antag cf inactive | MCHR1 antagonist inactive
COc1ccc(C=NN(C)C(=O)Nc2cccc(Cl)c2)cc1OC	none (no result: DAGLB inhibitor, GPR7 antagonist, MPTP block)
CCC1(CC)N([O-])C(C)=C(c2ccccc2)[N+]1=O	none
CC1=CC2=NC(=O)/C(=C/c3coc4ccc(Cl)cc4c3=O)C(=N)N2O1	GPR7 antagonist 21, TAAR1 ag 43 | GPR7 antag cf 28 | MCHR1 antagonist 61
CCOC(=O)[C@]12CCCC=C1N(Cc1cccc3ccccc13)C(=O)[C@H](CC(=O)N1CCCC1)C2	none (no result: DAGLB inhibitor, GPR7 antagonist)
CC1(C(=O)NCC(F)(F)F)CCN1C(=O)Cc1ccc(-c2ccccc2)cc1 (centres undefined)	none (no result: DAGLB inhibitor, GPR7 antagonist)
COc1ccc(-c2nn(-c3ccccc3)cc2C(=O)N2CCN(S(=O)(=O)c3ccccc3[N+](=O)[O-])CC2)cc1	none (no result: GPR7 antagonist)
COC(=O)c1cc2c(c3c4cc(F)ccc4n(S(=O)(=O)c4ccc(C)cc4)c13)C(=O)N(Cc1ccc(C(F)(F)F)cc1)C2	none (no result: DAGLB inhibitor, GPR7 antagonist, MPTP block)
Cc1nnc(N/N=C/c2c[nH]c3ccccc23)[nH]c1=O	GPR7 antagonist 29 | GPR7 antag cf inactive | MCHR1 antagonist inactive
COc1ccc(C(=O)CSc2nc(C)cc(C)n2)cc1C	none
CCc1cccc2c(C(=O)C(NCCCOC)c3ccccc3)c[nH]c12 (centres undefined)	GPR7 antagonist 35 | GPR7 antag cf 43 | MCHR1 antagonist 30
C#CCOCCOCCOCCNc1nc(N2CCN(C(=O)[C@H](Cc3ccc(O)cc3)n3cc([C@@H](N)CC(C)C)nn3)CC2)nc(N2CCN(C(=O)[C@H](Cc3ccc(O)cc3)n3cc([C@@H](N)CC(C)C)nn3)CC2)n1	GPR7 antagonist 31 (no result: DAGLB inhibitor, MPTP block, TAAR1 antagonist, TAAR1 ag) | GPR7 antag cf inactive | MCHR1 antagonist inactive
NCCSc1c(-c2ccc(F)cc2)[nH]c2ccccc12	GPR7 antagonist 25 | GPR7 antag cf 41 | MCHR1 antagonist 38
O=S(=O)(c1ccc(Cl)cc1)N(Cc1ccccn1)Cc1ccccn1	GPR7 antagonist 36 | GPR7 antag cf inactive | MCHR1 antagonist inactive
N#C/C(=C(/O)CN1CCOCC1)c1nc2ccccc2s1	none
CCCCNc1c2c3c(cccc3n(C)c1=O)C(=O)c1ccccc1-2	GPR7 antagonist 21 (no result: TAAR1 antagonist, TAAR1 ag) | GPR7 antag cf 65 | MCHR1 antagonist 81
OC(COCc1ccc(Cl)cc1)CN1CCN(CC(O)COCc2ccc(Cl)cc2)CC1 (centres undefined)	GPR7 antagonist 26 | GPR7 antag cf 68 | MCHR1 antagonist 73
c1ccc(Cn2ncc3c(N4CCN(c5ccccc5)CC4)ncnc32)cc1	none (no result: DAGLB inhibitor, GPR7 antagonist)
CCSCCOC(=O)C1=C(C)NC(=O)NC1c1cc(OC)ccc1OC (centres undefined)	none
COc1ccc(N=C/C=C2\C=C(c3ccccc3)OC(C)(C)O2)cc1	GPR7 antagonist 29 | GPR7 antag cf inactive | MCHR1 antagonist inactive
CCc1ccc(OCC2c3cc(OC)c(OC)cc3CCN2C(=S)NC)cc1 (centres undefined)	GPR7 antagonist 36 | GPR7 antag cf 25 | MCHR1 antagonist 37
COc1ccc(NS(=O)(=O)c2ccc(OC)c(N(C)S(=O)(=O)c3ccc(Cl)cc3)c2)cc1	GPR7 antagonist 27 | GPR7 antag cf 29 | MCHR1 antagonist 52
CCCCNC(=O)C1(C)CCC(=O)N1c1cc(C(C)(C)C)nn1C (centres undefined)	none (no result: DAGLB inhibitor, GPR7 antagonist)

Assay outcomes deposited in PubChem by several laboratories.
